Assay results as given in ChEMBL document CHEMBL1155343, “Discovery of N-(3-(morpholinomethyl)-phenyl)-amides as potent and selective CB2 agonists” (Bioorg Med Chem Lett, 2009).
Entries after “also recorded” stand apart in the source; their conditions may differ. Calls of active or inactive are those of the source.

What was measured:
Cannabinoid receptor 1 = Cannabinoid receptor 1 (Homo sapiens, UniProt P21554); assay: Displacement of [3H]CP-55940 from human CB1 receptor expressed in CHO cells; type: cell-based
Sequence of Cannabinoid receptor 1 (P21554 whole entry): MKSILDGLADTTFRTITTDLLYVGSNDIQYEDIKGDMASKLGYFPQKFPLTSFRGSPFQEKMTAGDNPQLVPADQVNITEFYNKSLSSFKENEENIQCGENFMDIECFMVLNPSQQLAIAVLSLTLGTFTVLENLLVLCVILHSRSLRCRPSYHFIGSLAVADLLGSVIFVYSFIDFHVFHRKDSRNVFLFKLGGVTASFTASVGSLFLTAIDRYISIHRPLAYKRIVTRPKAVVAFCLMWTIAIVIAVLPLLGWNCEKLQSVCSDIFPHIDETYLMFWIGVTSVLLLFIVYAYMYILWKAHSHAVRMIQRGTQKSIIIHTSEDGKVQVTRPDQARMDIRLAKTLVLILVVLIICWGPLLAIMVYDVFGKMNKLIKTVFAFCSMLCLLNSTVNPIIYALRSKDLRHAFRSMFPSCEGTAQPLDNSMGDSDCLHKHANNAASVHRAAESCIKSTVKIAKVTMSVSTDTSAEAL
In short: (§1)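 Ki values are geometric means of at least three separate determinations. Selectivity is expressed as the ratio of the CB1 Ki to the CB2 Ki.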

Cannabinoid receptor 2 [1] = target: T1, Cannabinoid receptor 2 (Homo sapiens, UniProt P34972); assay: Displacement of [3H]CP-55940 from human CB2 receptor expressed in CHO cells; type: cell-based; in short: as §1
T1 sequence (P34972 whole entry): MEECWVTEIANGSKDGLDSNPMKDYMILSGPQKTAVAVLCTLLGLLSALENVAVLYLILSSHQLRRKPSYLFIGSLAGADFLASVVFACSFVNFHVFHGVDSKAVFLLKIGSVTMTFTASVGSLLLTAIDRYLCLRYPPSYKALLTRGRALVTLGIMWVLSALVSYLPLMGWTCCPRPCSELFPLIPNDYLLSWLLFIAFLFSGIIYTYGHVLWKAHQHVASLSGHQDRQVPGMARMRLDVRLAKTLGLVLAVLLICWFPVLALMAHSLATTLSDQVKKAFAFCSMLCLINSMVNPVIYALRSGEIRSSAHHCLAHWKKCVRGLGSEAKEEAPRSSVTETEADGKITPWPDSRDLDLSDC

[2] = Metabolic stability in rat liver microsomes after 30 mins; type: ADME, Microsome; conditions: read-out: Stability
In short: (§2)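 Compounds incubated with liver microsomes for 30 min. Read-out is percent of parent compound remaining.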

Cannabinoid receptor 2 [3] = target: T1, Cannabinoid receptor 2; assay: Agonist activity at human CB2 receptor expressed in CHO cells by [35S]GTPgammaS binding assay; type: functional, cell-based
In short: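 [35S]GTPγS binding with membranes from transfected CHO cells expressing CB2. EC50 values are geometric means of at least three separate determinations.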

[4] = Metabolic stability in human liver microsomes after 30 mins; type: ADME, Microsome; conditions: read-out: Stability; in short: as §2
Homo sapiens = organism: Homo sapiens; assay: Selectivity ratio, Ki for human CB1 receptor to Ki for human CB2 receptor; in short: as §1
Mus musculus [5] = assay: Antiallodynic activity in mouse hind paw incision model of post-operative pain assessed as hind paw withdrawal threshold at 10 mg/kg, ip; type: functional, organism-based; set-up: dose 10 mg/kg
Mus musculus [6] = assay: Antiallodynic activity in mouse hind paw incision model of post-operative pain assessed as hind paw withdrawal threshold at 3 mg/kg, ip; type: functional, organism-based; set-up: dose 3 mg/kg
Mus musculus [7] = assay: Antiallodynic activity in po dosed mouse hind paw incision model of post-operative pain assessed as hind paw withdrawal threshold; type: functional, organism-based
Mus musculus [8] = assay: Toxicity in mouse hind paw incision model assessed as behavioral effects at 10 mg/kg, ip; type: organism-based; set-up: dose 10 mg/kg, route intraperitoneal; conditions: in vivo
Mus musculus [9] = assay: Toxicity in mouse hind paw incision model assessed as behavioral effects at 3 mg/kg, ip; type: organism-based; set-up: dose 3 mg/kg, route intraperitoneal; conditions: in vivo

| Structure (SMILES) | Ki (Cannabinoid receptor 1) | Ki (Cannabinoid receptor 2 [1]) | remaining at 0.5 h [2] | Activity (Cannabinoid receptor 1) | EC50 (Cannabinoid receptor 2 [3]) | remaining at 0.5 h [4] | Ratio Ki (Homo sapiens) | Activity (Mus musculus [5]) | Activity (Mus musculus [6]) | Activity (Mus musculus [7]) | Activity (Mus musculus [8]) | Activity (Mus musculus [9]) |
| --- | --- | --- | --- | --- | --- | --- | --- | --- | --- | --- | --- | --- |
| Cc1ccc(C(=O)NC2C(C)(C)[C@@H]3CC[C@@]2(C)C3)cc1C(=O)N1CCOCC1 (some centres not stated) | > 5000 nM | 1200 nM | 26% | – | – | – | – | – | – | – | – | – |
| CCC(C)(C)C(=O)Nc1cc(CN2CCOCC2)c(C)cc1C | – | 530 nM | 42% | 18% | 500 nM | 61% | – | – | – | – | – | – |
| Cc1ccc(C(=O)NC2C(C)(C)[C@@H]3CC[C@@]2(C)C3)cc1CCN1CCOCC1 (some centres not stated) | 1400 nM | 45 nM | – | – | 64 nM | – | 31 | – | – | – | – | – |
| Cc1ccc(C(=O)NC2C(C)(C)[C@@H]3CC[C@@]2(C)C3)cc1CCC(=O)N1CCOCC1 (some centres not stated) | 1700 nM | 83 nM | – | – | – | – | 20 | – | – | – | – | – |
| CC(C(=O)Nc1ccc2c(c1)C(N1CCOCC1)CCC2)(C(F)(F)F)C(F)(F)F (stereo in doubt; 43) | 3400 nM | 10 nM | – | – | 41 nM | – | – | – | – | – | – | – |
| Cc1ccc(C(=O)NC2C(C)(C)[C@@H]3CC[C@@]2(C)C3)cc1CCCN1CCOCC1 (some centres not stated) | 2100 nM | 62 nM | – | – | 110 nM | – | 34 | – | – | – | – | – |
| Cc1ccc(C(=O)NC2C(C)(C)[C@@H]3CC[C@@]2(C)C3)cc1S(=O)(=O)N1CCOCC1 (some centres not stated) | 130 nM | 3.9 nM | – | – | 6.6 nM | – | 31 | – | – | – | – | – |
| Cc1ccc(NC(=O)C(C)(C(F)(F)F)C(F)(F)F)cc1CN1CCOCC1 | 6300 nM | 16 nM | 0.9% | – | 14 nM | 42% | 390 | – | – | – | – | – |
| CCC(C)(C)C(=O)Nc1cc(CN2CCOCC2)c(C)cc1F | – | 120 nM | 20% | 10% | 200 nM | 57% | – | – | – | – | – | – |
| CCC(C)(C)C(=O)Nc1ccc(C)c(CN2CCOCC2)c1 | – | 120 nM | 29% | 4% | 110 nM | 56% | – | – | – | – | – | – |
| Cc1cc(NC(=O)C2CCCCC2C)cc(CN2CCOCC2)c1C (configuration not stated) | 540 nM | 8.6 nM | 1% | – | 21 nM | 32% | 63 | – | – | – | – | – |
| Cc1ccc(NC(=O)C2CCCCC2C)cc1CN1CCOCC1 (configuration not stated) | 1600 nM | 70 nM | 2.2% | – | 76 nM | 38% | 23 | – | – | – | – | – |
| Cc1ccc(C(=O)NC2C3(C)CCC(C3)C2(C)C)cc1CC(=O)N1CCOCC1 (configuration not stated) | 3900 nM | 700 nM | – | – | – | – | 5.6 | – | – | – | – | – |
| Cc1cc(C)c(NC(=O)C2CCCCC2C)cc1CN1CCOCC1 (configuration not stated) | – | 440 nM | 67% | 14% | 590 nM | 49% | – | – | – | – | – | – |
| Cc1ccc(C(=O)NC2C(C)(C)[C@@H]3CC[C@@]2(C)C3)cc1N1CCOCC1 (some centres not stated) | 9000 nM | 300 nM | – | – | – | – | 30 | – | – | – | – | – |
| Cc1ccc(C(=O)NC2C(C)(C)[C@@H]3CC[C@@]2(C)C3)cc1CN1CCOCC1 (some centres not stated) | 1100 nM | 19 nM | – | – | 42 nM | – | 58 | – | – | – | – | – |
| Cc1cc(NC(=O)C(C)(C(F)(F)F)C(F)(F)F)cc(CN2CCOCC2)c1C | 500 nM | 2.7 nM | 3.1% | – | 5.5 nM | 31% | 190 | Active | Active | inactive | Non-toxic; also recorded: Not Active | – |
| CC(C(=O)Nc1ccc2c(c1)C(N1CCOCC1)CCC2)(C(F)(F)F)C(F)(F)F (single isomer, unassigned; enantiomer 2) | > 5000 nM | 120 nM | – | – | 72 nM | – | – | – | – | – | – | – |
| CC(C(=O)Nc1ccc2c(c1)C(N1CCOCC1)CCC2)(C(F)(F)F)C(F)(F)F (single isomer, unassigned) | 1300 nM | 2.3 nM | – | – | 3.6 nM | – | – | – | – | – | – | – |
| Cc1cc(F)c(NC(=O)C2CCCCC2C)cc1CN1CCOCC1 (configuration not stated) | – | 37 nM | 15% | 31% | 49 nM | 36% | – | – | – | – | – | – |
| Cc1c(CN2CCOCC2)cc(NC(=O)C2CCCCC2C)cc1C(F)(F)F (configuration not stated) | 110 nM | 17 nM | 2% | – | 42 nM | 2% | 6.5 | – | – | – | – | – |
| CN1CC[C@]23c4c5ccc(O)c4O[C@H]2[C@@H](O)C=C[C@H]3[C@H]1C5 [MORPHINE] | – | – | – | – | – | – | – | – | – | – | – | Not Active |
